From PubChem BioAssay
JNK3 blocker: inhibitors of human JNK3 kinase | purified JNK3 kinase activity, HTS | inhibition, % at 8 µM | 60,000 compounds, 0.61% hits | AID 746; in the data active = inhibition above about 17%;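 also: 0% = DMSO and 100% = reference inhibitor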
ROCK2 blocker: ROCK2 (human) kinase inhibition | O75116 | purified ROCK2, Kinase-Glo ATP depletion luminescence | inhibition, % at 6 µM | 60,000 compounds, 0.35% hits | AID 604;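 active = inhibition above the screen-wide mean inhibition plus 3 SD, cut at about 18% in these data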;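 also: plate controls were DMSO wells for no effect and Y-27632 control wells after no-enzyme background subtraction for full effect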
Target sequence (O75116 whole entry, looked up): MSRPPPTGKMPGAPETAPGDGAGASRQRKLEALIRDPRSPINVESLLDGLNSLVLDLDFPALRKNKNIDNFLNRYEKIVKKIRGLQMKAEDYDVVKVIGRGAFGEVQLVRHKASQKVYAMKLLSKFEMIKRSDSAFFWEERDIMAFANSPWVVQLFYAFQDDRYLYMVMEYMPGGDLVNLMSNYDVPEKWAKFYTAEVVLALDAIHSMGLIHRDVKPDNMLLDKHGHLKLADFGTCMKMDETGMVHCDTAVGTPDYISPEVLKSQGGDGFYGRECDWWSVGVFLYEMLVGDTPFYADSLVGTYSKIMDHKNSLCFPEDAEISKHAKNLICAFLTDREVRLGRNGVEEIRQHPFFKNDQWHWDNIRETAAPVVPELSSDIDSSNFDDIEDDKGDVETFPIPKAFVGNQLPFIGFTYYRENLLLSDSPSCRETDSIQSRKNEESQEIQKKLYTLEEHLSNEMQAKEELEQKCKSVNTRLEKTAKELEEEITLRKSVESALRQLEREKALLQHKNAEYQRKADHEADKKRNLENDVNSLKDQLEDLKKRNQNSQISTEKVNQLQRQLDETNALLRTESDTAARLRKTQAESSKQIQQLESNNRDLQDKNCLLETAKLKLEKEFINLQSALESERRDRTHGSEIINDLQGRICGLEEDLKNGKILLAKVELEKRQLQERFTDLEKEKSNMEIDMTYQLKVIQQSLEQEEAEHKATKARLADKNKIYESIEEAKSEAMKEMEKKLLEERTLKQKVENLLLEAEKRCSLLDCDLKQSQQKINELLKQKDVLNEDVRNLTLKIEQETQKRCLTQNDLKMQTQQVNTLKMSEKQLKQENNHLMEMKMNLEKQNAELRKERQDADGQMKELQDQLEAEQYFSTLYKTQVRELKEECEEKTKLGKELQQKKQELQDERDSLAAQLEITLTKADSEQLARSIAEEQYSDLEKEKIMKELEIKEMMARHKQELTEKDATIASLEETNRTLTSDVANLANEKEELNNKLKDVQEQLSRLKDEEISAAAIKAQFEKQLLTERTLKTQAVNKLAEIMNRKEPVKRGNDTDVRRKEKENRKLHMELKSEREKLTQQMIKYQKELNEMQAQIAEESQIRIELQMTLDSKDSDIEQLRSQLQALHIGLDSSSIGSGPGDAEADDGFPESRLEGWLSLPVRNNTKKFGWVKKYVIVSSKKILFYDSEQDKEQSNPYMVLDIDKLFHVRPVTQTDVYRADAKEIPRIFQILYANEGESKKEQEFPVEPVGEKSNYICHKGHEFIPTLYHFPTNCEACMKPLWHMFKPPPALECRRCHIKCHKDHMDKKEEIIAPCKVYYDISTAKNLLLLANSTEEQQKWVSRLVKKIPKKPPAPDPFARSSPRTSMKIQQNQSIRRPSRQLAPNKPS
Hsp90 block: displaces geldanamycin probe from tumor Hsp90; NCI-N417 lysate Hsp90, Cy3B-geldanamycin FP displacement; 64,000 compounds, 0.35% hits; AID 429; inhibition, % at 30 µM; P07900;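 active = inhibition above 50%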;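 also: 0% = tracer plus lysate wells and 100% = tracer alone without lysate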
PKA inh: PKA (human) kinase inhibition. AID 524. PKA Kemptide phosphorylation, Kinase-Glo ATP luminescence. P17612. inhibition, % at 6 µM. 65,000 compounds, 0.1% hits;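 active = inhibition above the screen-wide mean inhibition plus 3 SD, cut at about 21% in these data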
HEK293 NFkB inh: lowers PMA/ionomycin-induced NF-kB signal in HEK293 cells; HEK-293 NF-kB luciferase reporter, luminescence; inhibition, % at 3 µM; 62,000 compounds, 0.21% hits; AID 465;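 active = inhibition above the mean of all tested compounds plus 3 SD, cut at about 40% in these data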;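 also: 0% = stimulated DMSO wells and 100% = 10 µM reference inhibitor 5653914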
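Signal: luciferase luminescence; Material: HEK-293 cells with stable firefly luciferase reporter driven by four HIV NF-kB elements; Probe or stimulus: PMA with ionomycin; Replication: tested once; Times: 1 h compound pretreatment, then 16 h stimulation at 37 °C, 5% CO2; Benchmarks: DMSO and 10 µM reference inhibitor; Evaluation: per-plate % inhibition versus controls.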
TNAP act DEA: activates human TNAP at intermediate phosphate acceptor concentration | P05186 | purified TNAP, CDP-star luminescence, 100 mM DEA, 30 min; active compounds read high; scale: 0 levamisole-inhibited, 1 vehicle-only enzyme | activation factor at 20 µM | 64,000 tested, under 10 active | AID 813;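 active = activation factor of at least 2 at 20 µM, relative to controls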
* hit, by the source's call. The list is not random: actives were taken first. Their share in the collection is about 0.94%.

`Cc1cc(C(=O)CN2C(=O)c3ccccc3S2(=O)=O)c(C)n1CC1CCCO1` (stereo not drawn) gave JNK3 blocker -6.3, ROCK2 blocker 2.5, Hsp90 block -0.8, PKA inh -0.8, HEK293 NFkB inh 84.5* and TNAP act DEA 0.9.
O=C(NCc1cccnc1)C1c2ccccc2C(=O)N1Cc1ccco1 (stereo not drawn) was read as JNK3 blocker 1.3, ROCK2 blocker 4.6, Hsp90 block 57.4*, PKA inh 8.0, HEK293 NFkB inh -1.2 and TNAP act DEA 0.9.
For CC1=CC(=C2C(=O)c3ccccc3C2=O)C=C(C)O1 the results were JNK3 blocker 10.5, ROCK2 blocker 1.9, Hsp90 block 21.9, PKA inh 3.6, HEK293 NFkB inh -2.9 and TNAP act DEA 0.8.
NC1(C(=O)O)CCc2cc(C(=O)O)ccc21 (stereo not drawn) was read as Hsp90 block -7.0.
Screening C=C(C)COc1ccc(-c2ncncc2Oc2ccc(OC)cc2)c(O)c1 returned JNK3 blocker -4.4, ROCK2 blocker -1.8, Hsp90 block -18.1, PKA inh 0.8, HEK293 NFkB inh 21.2 and TNAP act DEA 0.9.
For COc1ccc(-c2nc(N)ncc2Oc2ccccc2Br)c(O)c1 the results were JNK3 blocker -2.9, ROCK2 blocker -1.3, Hsp90 block 3.4, PKA inh 0.6, HEK293 NFkB inh 28.3 and TNAP act DEA 1.
Screening CCOC(=O)CCCc1sc(N)nc1-c1[nH]c(=O)[nH]c1C returned JNK3 blocker 24.8*, ROCK2 blocker -2.1, Hsp90 block 0.2, PKA inh -3.7, HEK293 NFkB inh 2.2 and TNAP act DEA 0.9.
CCSC1(SCC)N=C(N)C2(C#N)C(c3ccccc3)NC(C)=C(C)C12C#N (stereo not drawn) was read as JNK3 blocker 4.1, ROCK2 blocker 2.0, Hsp90 block -2.5, PKA inh 3.1, HEK293 NFkB inh 10.8 and TNAP act DEA 0.9.
For COc1ccc(-n2ncc3c(N(C)C4CCCCC4)ncnc32)cc1 the results were JNK3 blocker 6.1, ROCK2 blocker -0.5, Hsp90 block -1.5, PKA inh -2.5, HEK293 NFkB inh 46.1* and TNAP act DEA 0.9.
Screening c1ccc(-c2n[nH]c3ccccc23)cc1 returned JNK3 blocker 84.5*, ROCK2 blocker -5.7, Hsp90 block -4.1, PKA inh 8.6, HEK293 NFkB inh 9.7 and TNAP act DEA 0.3.
Screening Cn1c(C(=O)NCc2ccco2)cc2c(=O)[nH]c3ccccc3c21 returned JNK3 blocker 46.9*, ROCK2 blocker -2.2, Hsp90 block -2.0, PKA inh 4.8, HEK293 NFkB inh 14.3 and TNAP act DEA 0.9.
Screening O=C(Nc1ccc2[nH]c3c(c2c1)CCCC3)c1ccco1 returned JNK3 blocker -11.6, ROCK2 blocker 4.5, Hsp90 block 2.8, PKA inh 2.2, HEK293 NFkB inh -8.2 and TNAP act DEA 0.9.
For Oc1cc(O)c2c(c1)O[C@H](c1ccc(O)c(O)c1)[C@@H](O)C2 the results were Hsp90 block 70.4*.
For COCc1cc(C)nc(SCC(=O)c2ccc(O)c(O)c2)c1C#N the results were JNK3 blocker -2.5, ROCK2 blocker 3.8, Hsp90 block 28.6, PKA inh 12.0 and HEK293 NFkB inh 3.8.
For CSc1nc(N)c2ncn([C@@H]3O[C@H](COP(=O)(O)OP(=O)(O)O)[C@H](O)C3O)c2n1 (stereo partly drawn) the results were Hsp90 block -1.8.
Screening CCCc1cc2c(cc1NS(=O)(=O)c1ccc(CCNC(C)=O)cc1)OCO2 returned JNK3 blocker 9.6, ROCK2 blocker 0.7, Hsp90 block 57.0*, PKA inh -3.2, HEK293 NFkB inh 16.9 and TNAP act DEA 1.
For Cc1cccc(-n2ncc3c(N(C)C4CCCCC4)ncnc32)c1 the results were JNK3 blocker -0.3, ROCK2 blocker -1.7, Hsp90 block -0.5, PKA inh 3.6, HEK293 NFkB inh 62.1* and TNAP act DEA 0.9.
c1ccc(CNc2ncnc3c2cnn3-c2ccccc2)cc1 was read as JNK3 blocker 20.7*, ROCK2 blocker 7.5, Hsp90 block -2.6, PKA inh 13.0, HEK293 NFkB inh 16.2 and TNAP act DEA 0.8.
Cc1c(N=c2c(=O)c3ccccc3c2=O)c(=O)n(-c2ccccc2)n1C was read as JNK3 blocker -6.0, ROCK2 blocker 3.5, Hsp90 block 80.0*, PKA inh -2.6, HEK293 NFkB inh -10.1 and TNAP act DEA 0.9.
Screening Cn1ccnc1 returned Hsp90 block -1.2.
C=C(C)COc1ccc(-c2nc(N)ncc2-c2ccc(OC)cc2)c(O)c1 was read as JNK3 blocker 22.9*, ROCK2 blocker 1.6, Hsp90 block 4.0, PKA inh 6.5, HEK293 NFkB inh 20.4 and TNAP act DEA 0.9.
[N-]=[N+]=Nc1ccc(C(=O)CSC[C@H](NC(=O)CC[C@H](N)C(=O)O)C(=O)NCC(=O)O)cc1 was read as Hsp90 block 2.1.
Cc1ccc(NC(=O)CC2SCCNC2=O)cc1Cl (stereo not drawn) was read as JNK3 blocker -2.6, ROCK2 blocker 9.4, Hsp90 block 53.7*, PKA inh 4.2, HEK293 NFkB inh -0.2 and TNAP act DEA 0.9.
Screening CCn1c(CSc2nccn2C)nc2cc(C(=O)O)ccc21 returned JNK3 blocker -10.1, ROCK2 blocker -2.7, Hsp90 block 88.8*, PKA inh 0.6, HEK293 NFkB inh -7.8 and TNAP act DEA 0.9.
Screening CC1=CC(C#N)(C#N)C(C#N)(C#N)C(c2ccccc2)N1 (stereo not drawn) returned JNK3 blocker -0.1, ROCK2 blocker -1.3, Hsp90 block 51.1*, PKA inh 0.6, HEK293 NFkB inh 7.2 and TNAP act DEA 1.
NC(=NCc1ccc(Cl)c(Cl)c1)NC(=O)c1nc(Cl)c(N)nc1N was read as Hsp90 block -2.6.
Cc1cccc(-n2ncc3c(N(CCO)CCO)ncnc32)c1 was read as JNK3 blocker 0.5, ROCK2 blocker -6.5, Hsp90 block 3.7, PKA inh 9.8, HEK293 NFkB inh -7.0 and TNAP act DEA 0.9.
Screening NCC1OC(O[C@@H]2[C@H](O)C(OC3C(O)C(N)CC(N)C3OC3OC(CO)C(O)C(O)C3N)O[C@@H]2CO)C(N)C(O)C1O (stereo partly drawn) returned Hsp90 block 1.0.
Screening O=Nc1ccc2oc(=O)ccc2c1 returned Hsp90 block 1.6.
`O=c1[nH]c2cc(C(F)(F)F)ccc2n1-c1cc(C(F)(F)F)ccc1O` gave Hsp90 block 58.9*.
CCCN1Cc2cccc(C(=O)NCc3ccc4c(c3)OCO4)c2C1=O was read as JNK3 blocker 23.8*, ROCK2 blocker 4.7, Hsp90 block -3.5, PKA inh 7.3, HEK293 NFkB inh 9.8 and TNAP act DEA 1.
COc1cc(Nc2c3ccc(Cl)cc3nc3ccc(OC)cc23)c2ncccc2c1 was read as Hsp90 block 14.2.
